These results are taken from ChEMBL document CHEMBL3862017, “Synthesis and evaluation of the structural elements in alkylated tetrahydroisoquinolines for binding to CNS receptors” (Bioorg Med Chem, 2016).

Structures are written as SMILES. A value given as a limit tells only on which side of the number the result lay.

One data set concerns the target T1, D(4) dopamine receptor (Rattus norvegicus, UniProt P30729).
T1 sequence (P30729 whole entry): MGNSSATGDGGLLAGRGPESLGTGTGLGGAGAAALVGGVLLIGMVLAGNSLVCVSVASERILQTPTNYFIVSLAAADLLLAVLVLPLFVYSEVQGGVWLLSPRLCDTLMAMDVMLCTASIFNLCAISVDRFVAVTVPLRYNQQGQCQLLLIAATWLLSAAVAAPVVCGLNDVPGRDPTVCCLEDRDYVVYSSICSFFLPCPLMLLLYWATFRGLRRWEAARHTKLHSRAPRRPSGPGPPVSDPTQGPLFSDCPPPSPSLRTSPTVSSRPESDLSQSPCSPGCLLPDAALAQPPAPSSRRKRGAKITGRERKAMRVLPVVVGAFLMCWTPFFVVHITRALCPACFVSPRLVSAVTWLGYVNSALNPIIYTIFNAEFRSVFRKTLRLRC

For data set [1], the target named is D(2) dopamine receptor (Homo sapiens) (UniProt P14416). The data set is described as follows: Displacement of [3H]-N-methylspiperone from human dopamine D2 receptor by liquid scintillation counting method. Set-up: concentration or dose not given beside the values. The following applies: concentration not given here. The method in brief: (§1)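 Binding assays run by the NIMH Psychoactive Drug Screening Program (PDSP) using its previously reported methods and radioligands. Affinity is given as Ki.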
(Loss of bound radioactivity is the signal in a displacement assay; it reports binding, not function.)

The target of data set [2] is T2, 5-hydroxytryptamine receptor 1A (Homo sapiens) (UniProt P08908).
T2 sequence (whole entry): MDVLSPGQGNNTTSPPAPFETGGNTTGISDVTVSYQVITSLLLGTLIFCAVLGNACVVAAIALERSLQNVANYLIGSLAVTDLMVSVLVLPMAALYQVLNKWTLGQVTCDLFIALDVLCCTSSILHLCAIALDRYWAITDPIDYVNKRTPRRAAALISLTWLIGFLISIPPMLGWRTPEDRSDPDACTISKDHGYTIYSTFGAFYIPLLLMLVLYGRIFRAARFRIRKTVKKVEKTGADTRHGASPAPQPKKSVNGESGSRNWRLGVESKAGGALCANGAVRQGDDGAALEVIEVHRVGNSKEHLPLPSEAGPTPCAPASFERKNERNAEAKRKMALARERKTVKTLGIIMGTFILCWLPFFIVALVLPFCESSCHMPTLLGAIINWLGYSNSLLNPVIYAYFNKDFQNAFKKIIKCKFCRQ
The data set is described as follows: Displacement of [3H]-8-OH-DPAT from human 5-HT1A receptor by liquid scintillation counting method. The note with it: concentration not given here. A digest of the protocol: as §1

The target in data set [3] is 5-hydroxytryptamine receptor 2A (Homo sapiens, UniProt P28223). The data set is described as follows: Displacement of [3H]-ketanserin from human 5-HT2A receptor by liquid scintillation counting method. The following applies: for inhibition: concentration not given here. A digest of the protocol: as §1
The target in data set [4] is 5-hydroxytryptamine receptor 7 (Homo sapiens) (UniProt P34969). The data set is described as follows: Displacement of [3H]-LSD from human 5-HT7 receptor by liquid scintillation counting method. The following applies: concentration not given here. The method in brief:
as §1

In data set [5] the target is 5-hydroxytryptamine receptor 2B (Homo sapiens, UniProt P41595). The data set can be described thus: Displacement of [3H]-LSD from human 5-HT2B receptor by liquid scintillation counting method. The method in brief: as §1
In data set [6] the target is T3, 5-hydroxytryptamine receptor 2C (Homo sapiens, UniProt P28335).
T3 sequence (P28335 whole entry): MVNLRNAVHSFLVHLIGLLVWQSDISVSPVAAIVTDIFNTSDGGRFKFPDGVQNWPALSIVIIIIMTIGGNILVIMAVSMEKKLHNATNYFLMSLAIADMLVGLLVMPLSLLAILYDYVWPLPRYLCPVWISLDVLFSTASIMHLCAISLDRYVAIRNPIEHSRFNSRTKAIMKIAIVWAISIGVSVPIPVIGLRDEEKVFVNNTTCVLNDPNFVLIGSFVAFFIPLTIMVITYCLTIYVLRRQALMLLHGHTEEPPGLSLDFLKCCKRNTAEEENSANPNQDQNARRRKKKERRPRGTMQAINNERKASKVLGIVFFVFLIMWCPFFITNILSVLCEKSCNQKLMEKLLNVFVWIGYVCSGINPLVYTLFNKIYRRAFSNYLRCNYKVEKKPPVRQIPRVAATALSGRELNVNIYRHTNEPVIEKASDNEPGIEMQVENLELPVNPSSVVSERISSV
The data set is described as follows: Displacement of [3H]-mesulergine from human 5-HT2C receptor by liquid scintillation counting method. The note with it: for inhibition (INH): human. A digest of the protocol:
as §1

The target in a further data set is Histamine H1 receptor (Homo sapiens, UniProt P35367). The data set can be described thus: Displacement of [3H]-pyrilamine from human histamine H1 receptor by liquid scintillation counting method. The method in brief: as §1
The target of data set [7] is D(3) dopamine receptor (Homo sapiens) (UniProt P35462). The data set is described as follows: Displacement of [3H]-N-methylspiperone from human dopamine D3 receptor by liquid scintillation counting method. The note with it: concentration not given here. A digest of the protocol:
as §1

Sequence of 5-hydroxytryptamine receptor 2B (P41595 whole entry): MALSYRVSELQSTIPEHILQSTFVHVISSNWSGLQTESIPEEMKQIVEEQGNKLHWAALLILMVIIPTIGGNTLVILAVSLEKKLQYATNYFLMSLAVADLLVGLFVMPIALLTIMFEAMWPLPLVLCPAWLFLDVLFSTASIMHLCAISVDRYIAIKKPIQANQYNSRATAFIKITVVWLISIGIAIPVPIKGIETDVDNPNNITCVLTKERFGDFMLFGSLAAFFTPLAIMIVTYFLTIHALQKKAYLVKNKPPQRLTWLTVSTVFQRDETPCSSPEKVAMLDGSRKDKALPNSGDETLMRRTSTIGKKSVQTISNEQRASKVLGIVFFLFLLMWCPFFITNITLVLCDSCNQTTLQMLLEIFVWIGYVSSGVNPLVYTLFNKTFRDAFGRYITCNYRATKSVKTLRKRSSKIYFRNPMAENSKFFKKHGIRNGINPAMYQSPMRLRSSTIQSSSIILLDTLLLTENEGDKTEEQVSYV
Sequence of 5-hydroxytryptamine receptor 7 (Homo sapiens) (P34969 whole entry): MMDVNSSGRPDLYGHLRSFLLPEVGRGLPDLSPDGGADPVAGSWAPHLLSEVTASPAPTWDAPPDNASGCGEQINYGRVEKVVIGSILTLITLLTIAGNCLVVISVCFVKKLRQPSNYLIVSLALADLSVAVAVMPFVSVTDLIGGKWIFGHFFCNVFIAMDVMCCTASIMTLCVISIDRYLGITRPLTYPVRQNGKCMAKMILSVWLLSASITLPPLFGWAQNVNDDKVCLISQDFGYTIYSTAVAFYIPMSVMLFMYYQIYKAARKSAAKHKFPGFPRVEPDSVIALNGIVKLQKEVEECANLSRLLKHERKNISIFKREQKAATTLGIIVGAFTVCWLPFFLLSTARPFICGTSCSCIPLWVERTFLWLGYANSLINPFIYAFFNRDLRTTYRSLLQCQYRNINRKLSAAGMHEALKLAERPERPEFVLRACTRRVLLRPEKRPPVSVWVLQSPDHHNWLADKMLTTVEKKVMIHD
Sequence of 5-hydroxytryptamine receptor 2A (P28223 whole entry): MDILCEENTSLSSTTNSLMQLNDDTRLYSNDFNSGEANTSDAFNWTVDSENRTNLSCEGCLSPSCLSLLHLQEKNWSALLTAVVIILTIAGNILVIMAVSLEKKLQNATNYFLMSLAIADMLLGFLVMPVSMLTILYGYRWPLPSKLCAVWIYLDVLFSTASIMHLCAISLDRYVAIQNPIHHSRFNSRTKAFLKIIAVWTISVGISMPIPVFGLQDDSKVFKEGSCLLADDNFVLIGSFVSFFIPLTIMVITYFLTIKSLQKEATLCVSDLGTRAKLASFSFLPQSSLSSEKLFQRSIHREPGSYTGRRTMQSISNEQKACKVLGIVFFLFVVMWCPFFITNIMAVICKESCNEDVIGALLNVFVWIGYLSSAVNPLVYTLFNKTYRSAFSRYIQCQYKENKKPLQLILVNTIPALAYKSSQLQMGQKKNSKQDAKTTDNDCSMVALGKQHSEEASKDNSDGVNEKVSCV
Sequence of Histamine H1 receptor (P35367 whole entry): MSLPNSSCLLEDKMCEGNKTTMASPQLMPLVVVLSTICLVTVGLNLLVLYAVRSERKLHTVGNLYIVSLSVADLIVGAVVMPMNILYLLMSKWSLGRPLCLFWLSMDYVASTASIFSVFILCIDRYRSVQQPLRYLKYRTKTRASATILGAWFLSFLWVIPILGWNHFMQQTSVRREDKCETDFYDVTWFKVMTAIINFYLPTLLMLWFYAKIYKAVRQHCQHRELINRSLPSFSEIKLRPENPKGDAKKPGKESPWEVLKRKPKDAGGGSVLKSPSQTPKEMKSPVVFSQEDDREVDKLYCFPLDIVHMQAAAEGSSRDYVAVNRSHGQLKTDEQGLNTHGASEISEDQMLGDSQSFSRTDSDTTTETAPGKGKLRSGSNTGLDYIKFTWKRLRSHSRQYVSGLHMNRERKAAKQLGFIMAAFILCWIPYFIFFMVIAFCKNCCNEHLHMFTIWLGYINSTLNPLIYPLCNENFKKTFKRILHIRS
Sequence of D(2) dopamine receptor (Homo sapiens) (P14416 whole entry): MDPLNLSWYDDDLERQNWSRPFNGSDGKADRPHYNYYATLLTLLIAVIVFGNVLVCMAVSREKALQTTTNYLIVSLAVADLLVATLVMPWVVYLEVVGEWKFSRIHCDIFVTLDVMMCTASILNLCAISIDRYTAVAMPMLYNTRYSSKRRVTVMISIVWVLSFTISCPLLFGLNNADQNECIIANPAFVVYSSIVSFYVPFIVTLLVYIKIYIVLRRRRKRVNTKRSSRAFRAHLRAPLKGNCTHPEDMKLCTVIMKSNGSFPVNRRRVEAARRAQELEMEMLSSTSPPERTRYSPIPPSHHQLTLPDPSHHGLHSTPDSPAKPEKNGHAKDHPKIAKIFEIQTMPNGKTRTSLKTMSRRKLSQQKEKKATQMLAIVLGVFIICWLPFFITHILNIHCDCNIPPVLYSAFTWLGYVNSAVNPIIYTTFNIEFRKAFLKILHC
Sequence of D(3) dopamine receptor (Homo sapiens) (P35462 whole entry): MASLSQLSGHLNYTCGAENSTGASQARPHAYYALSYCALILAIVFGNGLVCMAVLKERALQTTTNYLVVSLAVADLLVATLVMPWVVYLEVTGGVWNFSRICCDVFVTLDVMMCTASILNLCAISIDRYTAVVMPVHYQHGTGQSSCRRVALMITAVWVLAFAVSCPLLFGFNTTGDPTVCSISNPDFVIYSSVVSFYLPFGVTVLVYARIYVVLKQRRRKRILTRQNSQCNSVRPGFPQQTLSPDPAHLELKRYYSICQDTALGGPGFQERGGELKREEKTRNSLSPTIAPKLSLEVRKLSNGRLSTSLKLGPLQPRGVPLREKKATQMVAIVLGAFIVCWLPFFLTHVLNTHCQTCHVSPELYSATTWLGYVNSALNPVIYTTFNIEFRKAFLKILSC

As for `Clc1ccc2sc(CCCCN3CCC4CCCCC4C3)nc2c1` (centres undefined), affinity at D(4) dopamine receptor was put at a Ki of 37 nM.
With `CC1(C)CC(=O)N(CCCCN2CCc3ccccc3C2)C(=O)C1.Cl`, the inhibition in data set [1], in data set [2], in [3] and in data set [4] was less than 50% each time. Also, the “inhibition (INH)” value (in data set [5]; in data set [6]; at Histamine H1 receptor) was less than 50% in each case.
Consider `Cl.Cl.c1ccc2c(c1)CCN(CCCc1nc3ccccc3[nH]1)C2`, for which the inhibitory constant (Ki) (usually the equilibrium dissociation constant of an inhibitor or competing ligand from its target) on D(4) dopamine receptor was 127 nM; in data set [3], greater than 10000 nM; in [6], greater than 10000 nM. Moreover, the “inhibition (INH)” value in [5] was less than 50%.
As to `O=C(CCCN1CCc2ccccc2CC1)c1ccc(Cl)cc1`, the Ki at D(4) dopamine receptor is 82 nM.
Molecule `O=C(CCCN1CCCc2ccccc2C1)c1ccc(Cl)cc1` returned an inhibitory constant (Ki) on D(4) dopamine receptor of 442 nM.
`Clc1cccc2c1CN(CCCCc1nc3ccccc3s1)CC2` returned a Ki at D(4) dopamine receptor of 129 nM.
As to `Cl.Clc1ccc(C(=CCCN2CCc3ccccc3C2)c2ccc(Cl)cc2)cc1`, the inhibition in data set [1], in data set [2] and in data set [3] was less than 50% throughout. Further, the “inhibition (INH)” value in data set [5] is recorded as less than 50%.
With `O=C1c2ccc(Cl)cc2CC1CCN1CCc2ccccc2C1` (centres undefined), at D(4) dopamine receptor, affinity was put at a Ki of 50 nM.
For `Cl.O=C(CCCN1CCCCc2ccccc21)c1ccc(Cl)cc1`, the inhibition in data set [7], in data set [1], in data set [2], in [3] and in data set [4] was less than 50% each time. Further, the “inhibition (INH)” value (in data set [5]; in [6]; at Histamine H1 receptor) was less than 50% in each case.
For `c1ccc2c(c1)CCN(CCCc1nc3ccccc3s1)C2`, the inhibition (in general, the change of the read-out against control, counted positive when it falls) in [1] is less than 50%. Affinity on D(4) dopamine receptor was put at a Ki of 41 nM.
`COc1cc2c(cc1OC)CN(CCCCc1nc3cc(Cl)ccc3s1)CC2` came in with an inhibitory constant (Ki) at D(4) dopamine receptor of 272 nM.
Still for that read-out and setting: the result for `CC1(C)CC(=O)N(CCCCN2Cc3ccccc3C2)C(=O)C1` reads greater than 10000 nM.
At D(4) dopamine receptor, `O=C1c2ccc(F)cc2CC1CCN1CCc2ccccc2C1` (centres undefined) returned an inhibitory constant (Ki) of 251 nM. Further, the “inhibition (INH)” value in data set [6] is less than 50%.
Regarding `O=C1c2ccccc2CC1CCN1CCc2ccccc2C1` (centres undefined), at D(4) dopamine receptor, the affinity corresponds to a Ki of 1100 nM.
Turning to `O=C(CCCN1CCCc2ccccc21)c1ccc(Cl)cc1`, the inhibition in data set [7], in data set [1], in data set [2], in data set [3] and in data set [4] was less than 50% in each case. In addition, the “inhibition (INH)” value (in data set [5]; at Histamine H1 receptor) was less than 50% each time.
`O=C1Cc2cc(C(=O)CCCN3CCc4ccccc4C3)ccc2N1`: the Ki at D(4) dopamine receptor was 3340 nM. The “inhibition (INH)” value at Histamine H1 receptor is recorded as less than 50%.
Regarding `C1=C(CCN2CCc3ccccc3C2)Cc2ccccc21`, the inhibition in [1] is less than 50%. The molecule further had a Ki on D(4) dopamine receptor of 194 nM. The “inhibition (INH)” value (in data set [6]; on Histamine H1 receptor) was less than 50% in each case.
The molecule `C1=C(CCN2CCc3ccccc3C2)CCc2ccccc21` gave a Ki on D(4) dopamine receptor of 140 nM.
